Measurements as given in ChEMBL document CHEMBL1130412, “Antiulcer agents. 6. Analysis of the in vitro biochemical and in vivo gastric antisecretory activity of substituted imidazo[1,2-a]pyridines and related analogues using comparative molecular field analysis and hypothetical active site lattice methodologies” (J Med Chem, 1997).
The source made the active and inactive calls. The rule behind the calls is not given here.

Legend:
[1] = Dissociation constant (pKa); type: physicochemical
Canis familiaris [2] = test: Intravenous effective dose for gastric antisecretory activity against histamine-stimulated gastric acid secretion in adult mongrel dogs; Inactive-less than 20% inhibition at 5 mg/Kg (experimental); type: functional, organism-based; settings: Canis lupus familiaris; Stomach
Summary of the method: (§1)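 Adult mongrel dogs with surgically prepared Heidenhain pouches received histamine to stimulate acid secretion. Compounds were given intravenously at 0.1-5 mg/kg. Reduction in acid output was measured against the non-drug control value in the same animal. ED50 for 50% inhibition was derived by linear regression, with 95% confidence limits.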

Canis familiaris [3] = test: Intravenous effective dose for gastric antisecretory activity against histamine-stimulated gastric acid secretion in adult mongrel dogs; type: functional; settings: Canis lupus familiaris, Stomach; summary of the method: as §1
[4] = target: Potassium-transporting ATPase (Oryctolagus cuniculus); test: Inhibition of H+/K+ ATPase as reduced acid formation in rabbit gastric glands
[5] = target: Potassium-transporting ATPase (Sus scrofa, UniProt P19156); test: (§2) Inhibition of purified H+/K+ ATPase at pH 7.4 as released inorganic phosphate from ATP using hog stomach gastric membrane vesicles; type: tissue-based
Summary of the method: (§3)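 Gastric membrane vesicles from hog stomach were prepared by differential and zonal density gradient centrifugation. Activity was read as inorganic phosphate released from ATP at pH 7.4. Protein was measured by the Bradford method against a gammaglobulin standard.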

Canis familiaris [6] = test: Intravenous effective dose for gastric antisecretory activity against histamine-stimulated gastric acid secretion in adult mongrel dogs; Inactive; type: functional, organism-based; settings: Canis lupus familiaris; Stomach; summary of the method: as §1
Canis familiaris [7] = organism: Canis familiaris; test: Peroral effective dose for gastric antisecretory activity against histamine-stimulated gastric acid secretion in adult mongrel dogs; Inactive; type: functional, organism-based; settings: Canis lupus familiaris; Stomach
[8] = test system: Potassium-transporting ATPase (Oryctolagus cuniculus); test: Inhibition of H+/K+ ATPase was evaluated by its ability to inhibit acid formation in rabbit gastric glands; Inactive
[9] = target: T1, Potassium-transporting ATPase (Sus scrofa, UniProt P18434+P19156); test: Ability to inhibit purified H+/K+ ATPase at pH 7.4 measured as release of inorganic phosphate from ATP using gastric membrane vesicles prepared from hog stomach; Inactive; type: tissue-based
Summary of the method: as §3, with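 “7.4. IC50 was taken as the concentration giving 50% inhibition of K+-stimulated activity, calculated by linear regression and reported ± standard error of the mean.” for “7.4.”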

[10] = target: T1, Potassium-transporting ATPase; test: as §2; type: tissue-based; summary of the method: as §3

T1 sequence (P18434 whole entry): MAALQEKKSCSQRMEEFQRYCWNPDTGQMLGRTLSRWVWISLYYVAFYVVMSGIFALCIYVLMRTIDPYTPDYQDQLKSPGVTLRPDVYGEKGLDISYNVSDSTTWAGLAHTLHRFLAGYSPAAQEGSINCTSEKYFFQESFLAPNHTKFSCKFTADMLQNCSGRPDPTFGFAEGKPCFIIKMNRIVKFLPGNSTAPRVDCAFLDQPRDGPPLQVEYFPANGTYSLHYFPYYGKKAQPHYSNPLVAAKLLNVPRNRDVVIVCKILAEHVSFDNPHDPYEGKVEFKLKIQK
T1 sequence (P19156 whole entry): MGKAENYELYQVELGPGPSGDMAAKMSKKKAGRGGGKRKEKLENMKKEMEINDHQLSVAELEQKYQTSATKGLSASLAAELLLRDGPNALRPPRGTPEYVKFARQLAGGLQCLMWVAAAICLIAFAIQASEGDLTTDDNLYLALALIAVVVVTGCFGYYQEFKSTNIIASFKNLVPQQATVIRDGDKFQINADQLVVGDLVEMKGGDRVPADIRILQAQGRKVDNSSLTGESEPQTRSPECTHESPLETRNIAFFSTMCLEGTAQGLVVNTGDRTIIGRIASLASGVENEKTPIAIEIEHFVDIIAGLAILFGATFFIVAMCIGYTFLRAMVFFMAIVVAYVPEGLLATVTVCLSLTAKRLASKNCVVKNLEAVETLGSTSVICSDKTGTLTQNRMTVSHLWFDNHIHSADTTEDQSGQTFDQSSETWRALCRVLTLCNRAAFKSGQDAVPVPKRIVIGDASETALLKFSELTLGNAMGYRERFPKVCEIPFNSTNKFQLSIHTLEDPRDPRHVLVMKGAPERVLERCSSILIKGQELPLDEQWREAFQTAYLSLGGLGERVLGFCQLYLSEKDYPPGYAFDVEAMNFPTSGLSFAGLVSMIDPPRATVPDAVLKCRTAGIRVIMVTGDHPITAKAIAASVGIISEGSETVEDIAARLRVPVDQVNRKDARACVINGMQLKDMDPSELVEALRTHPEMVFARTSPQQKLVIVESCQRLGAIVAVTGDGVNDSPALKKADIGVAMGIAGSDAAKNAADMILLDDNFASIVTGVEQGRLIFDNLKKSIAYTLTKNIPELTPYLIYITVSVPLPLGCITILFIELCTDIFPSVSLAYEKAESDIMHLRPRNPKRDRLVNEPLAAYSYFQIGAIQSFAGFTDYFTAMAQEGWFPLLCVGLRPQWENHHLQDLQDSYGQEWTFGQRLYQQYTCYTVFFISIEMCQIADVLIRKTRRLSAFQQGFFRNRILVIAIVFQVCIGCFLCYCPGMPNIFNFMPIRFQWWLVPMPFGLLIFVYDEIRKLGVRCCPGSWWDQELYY
Chain of Potassium-transporting ATPase (Sus scrofa, UniProt P19156) (P18434 whole entry): as the sequence (P18434 whole entry) above
Chain of Potassium-transporting ATPase (Sus scrofa, UniProt P19156) (P19156 whole entry): as the sequence (P19156 whole entry) above

Structure (SMILES)	pKa [1]	IC50 ([4]; read-out: IC50)	IC50 [5]	ED50 (Canis familiaris [3])	ED50 (Canis familiaris [7])	also measured
Cc1c(C(F)(F)F)nc2c(OCc3ccccc3)cccn12	2					ED50 (Canis familiaris [2]): inactive
Cc1nc2c(CCc3ccccc3)cccn2c1C	7.5			0.2 mg/kg		
Cc1nc2c(/C=C/c3ccccc3)cccn2c1C		990 nM	1680 nM			
Cc1nc2c(/C=C\c3ccccc3)cccn2c1C		17500 nM	28400 nM		inactive	ED50 (Canis familiaris [6]): inactive
Cc1nc2c(/C=C/Cc3ccccc3)cccn2c1N		14100 nM	8600 nM		inactive	ED50 (Canis familiaris [6]): inactive
Cc1nc2c(OCc3ccccc3)cccn2c1C	7			0.1 mg/kg		
OCc1c(C(F)(F)F)nc2c(OCc3ccccc3)cccn12	2				inactive	ED50 (Canis familiaris [6]): inactive; IC50 [8]: Not Active; IC50 [9]: Not Active
Cc1nc2c(OCc3ccccc3)nccn2c1C	4.8			2 mg/kg		
Cc1nc2c(C/C=C/c3ccccc3)cccn2c1CC#N					inactive	ED50 (Canis familiaris [6]): inactive; IC50 [4]: 442 uM l-1; IC50 [10]: 206 uM l-1
Cc1nc2c(OCc3ccccc3)cccn2c1N		310 nM	890 nM			
Cc1nc2c(OCc3ccccc3)nccn2c1N		8080 nM				IC50 [10]: 178 uM l-1
Cc1nc2c(CCc3ccccc3)nccn2c1N	5.1					ED50 (Canis familiaris [2]): inactive

The next lines start with results.

pKa [1]	IC50 ([4]; read-out: IC50)	IC50 [5]	Structure (SMILES)	ED50 (Canis familiaris [3])	ED50 (Canis familiaris [7])	also measured
	130 nM	2000 nM	Cc1nc2c(CCc3ccccc3)cccn2c1CC#N			
	3800 nM	14000 nM	Cc1nc2c(/C=C/Cc3ccccc3)cccn2c1CC#N			
	64 nM	92 nM	Cc1nc2c3c(ccn2c1CC#N)CCC(c1ccccc1)O3 (stereo unspecified)	0.06 mg/kg		
2			N#CCc1c(C(F)(F)F)nc2c(OCc3ccccc3)cccn12		inactive	ED50 (Canis familiaris [6]): inactive; IC50 [8]: Not Active; IC50 [9]: Not Active
5.5			Cc1c(CC#N)nc2c(OCc3ccccc3)cccn12	0.8 mg/kg		
	1460 nM	2100 nM	Cc1nc2c(CCc3ccccc3)cccn2c1N			
6.1	530 nM	2200 nM	Cc1nc2c(OCc3ccccc3)cccn2c1CO	0.3 mg/kg	inactive	
	400 nM	13700 nM	Cc1ccn2c(CC#N)c(C)nc2c1OCc1ccccc1			
